Laboratory results published in ChEMBL document CHEMBL2407056, “3-(Oxazolo[4,5-b]pyridin-2-yl)anilides as a novel class of potent inhibitors for the kinetoplastid Trypanosoma brucei, the causative agent for human African trypanosomiasis” (Eur J Med Chem, 2013).

Test system: not listed separately
Assay: Selectivity index, ratio of IC50 for HEK293 cells to IC50 for Trypanosoma brucei brucei 427 bloodstream form
Assay type: toxicity, cell-based
Conditions: human, read-out: Ratio IC50
Method in brief: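 HEK293 cells (55 µL of 72,727 cells/mL in DMEM + 10% FCS) in 384-well plates, 24 h at 37 °C/5% CO2. Drug diluted 1:21 from DMSO, final 83.34 to 0.0004 µM, 48 h. […] SI relative to T. b. brucei.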
`COc1ccc(-c2nc3ncccc3o2)cc1NC(=O)c1ccco1` showed a selectivity ratio of 74.
Molecule `O=C(Nc1cccc(-c2nc3ncccc3o2)c1)c1ccco1` has a selectivity ratio greater than 245.
For `Cc1ccc(-c2nc3ncccc3o2)cc1NC(=O)c1ccco1`, the selectivity ratio was 13.
For `Cc1ccc(NC(=O)c2ccco2)cc1-c1nc2ncccc2o1`, the selectivity ratio was greater than 88.
In the case of `Cc1ccc(NC(=O)c2cscn2)cc1-c1nc2ncccc2o1`, the selectivity ratio is reported as 32.
In the case of `O=C(Nc1ccc(F)c(-c2nc3ncccc3o2)c1)c1ccco1`, the selectivity ratio is reported as 290.
In the case of `O=C(Nc1cccc(-c2nc3ncc(-c4ccccc4)cc3o2)c1)c1ccco1`, the selectivity ratio is reported as 84.
Work on `COc1ccc(-c2cnc3nc(-c4cccc(NC(=O)c5ccco5)c4)oc3c2)cc1` yielded a selectivity ratio of 130.
Molecule `O=C(Nc1cccc(-c2nc3ncc(-c4ccc(Cl)cc4)cc3o2)c1)c1ccco1` has a selectivity ratio of 150.
For `O=C(Nc1cccc(-c2nc3ncccc3[nH]2)c1)c1ccco1`, the selectivity ratio was 54.
For `O=C(Nc1cccc(-c2nc3ncccc3[nH]2)c1)c1ccoc1`, the selectivity ratio was 39.
In the case of `O=C(Nc1ccc(Cl)c(-c2nc3ncccc3o2)c1)c1ccccn1`, the selectivity ratio is reported as 15.
`O=C(Nc1cccc(-c2nc3ncccc3o2)c1)c1cnco1` gave a selectivity ratio of 29.

Test system: Trypanosoma brucei brucei
Assay: Antitrypanosomal activity against Trypanosoma brucei brucei 427 bloodstream form after 48 hrs by Alamar blue assay
Assay type: functional, organism-based
Conditions: Trypanosoma brucei, 427, 48 h
Method in brief: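 Bloodstream parasites in 384-well plates, 24 h preincubation at 37 °C/5% CO2. DMSO dilutions diluted 1:21 in DMEM and added to give final 41.67 to 0.0004 µM; 48 h incubation. 70% Alamar Blue in HMI-9 + 10% FCS added, 2 h at 37 °C then 22 h at room temperature; read at ex 535/em 590 nm.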
In the case of `COc1ccc(-c2nc3ncccc3o2)cc1NC(=O)c1ccco1`, the IC50 is reported as 1.1 µM.
In the case of `O=C(Nc1cccc(-c2nc3ncccc3o2)c1)c1ccco1`, the IC50 is reported as 0.34 µM.
Molecule `Cc1ccc(-c2nc3ncccc3o2)cc1NC(=O)c1ccco1` has an IC50 of 6.2 µM.
Work on `Cc1ccc(NC(=O)c2ccco2)cc1-c1nc2ncccc2o1` yielded an IC50 of 0.94 µM.
In the case of `Cc1ccc(NC(=O)c2cscn2)cc1-c1nc2ncccc2o1`, the IC50 is reported as 2.6 µM.
For `O=C(Nc1ccc(F)c(-c2nc3ncccc3o2)c1)c1ccco1`, the IC50 was 0.29 µM.
In the case of `O=C(Nc1cccc(-c2nc3ncc(-c4ccccc4)cc3o2)c1)c1ccco1`, the IC50 is reported as 0.12 µM.
Molecule `COc1ccc(-c2cnc3nc(-c4cccc(NC(=O)c5ccco5)c4)oc3c2)cc1` has an IC50 of 0.63 µM.
With `O=C(Nc1cccc(-c2nc3ncc(-c4ccc(Cl)cc4)cc3o2)c1)c1ccco1` the IC50 was 0.55 µM.
Work on `O=C(Nc1cccc(-c2nc3ncccc3[nH]2)c1)c1ccco1` yielded an IC50 of 0.78 µM.
For `O=C(Nc1cccc(-c2nc3ncccc3[nH]2)c1)c1ccoc1`, the IC50 was 1 µM.
For `O=C(Nc1ccc(Cl)c(-c2nc3ncccc3o2)c1)c1ccccn1`, the IC50 was 5.7 µM.
`O=C(Nc1cccc(-c2nc3ncccc3o2)c1)c1cnco1` showed an IC50 of 2.9 µM.
